From ChEMBL document CHEMBL1134482, “Ether phospholipid-AZT conjugates possessing anti-HIV and antitumor cell activity. Synthesis, conformational analysis, and study of their thermal effects on membrane bilayers” (J Med Chem, 2001)

Experiments:
CEM-TK(-) = experiment: Concentration required to protect CEM/TK cells against the cytopathicity of HIV-2 by 50%; type: functional, cell-based; conditions: Homo sapiens
Method in brief: (§1)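 CEM cells (wild-type, or TK-deficient for the HIV-2 CEM/TK- line) were infected with HIV-1 or HIV-2. EC50 was taken as the concentration protecting the cells from virus-induced cytopathicity by 50%. Values are averages of at least two separate experiments.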

CCRF-CEM [1] = experiment: Concentration required to protect CEM/0 cells against the cytopathicity of HIV-1 by 50%.; type: functional, cell-based; conditions: Homo sapiens; method in brief: as §1
CCRF-CEM [2] = experiment: Concentration required to reduce CEM/0 cell viability by 50%; type: functional; conditions: Homo sapiens
Method in brief: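 Uninfected CEM/0 T-lymphocytes were exposed to the compound. CC50 was the concentration reducing CEM cell viability by 50%. Values are averages of at least two separate experiments.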

FM3A = experiment: Inhibitory effect of compound on the proliferation of murine mammary carcinoma cells FM3A/0; type: functional, cell-based; conditions: Mus musculus
Method in brief: (§2)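 Murine L1210/0, L1210/TK- leukemia cells or FM3A/0 mammary carcinoma cells were incubated with the compound for 2 days at 37 °C. IC50 was the concentration reducing the total number of viable cells by 50%.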

L1210/TK- = experiment: Inhibitory effect of compound on the proliferation of murine leukemia cells L1210/TK-; type: functional, cell-based; conditions: Mus musculus; method in brief: as §2
L1210 = experiment: Inhibitory effect of compound on the proliferation of murine leukemia cells L1210/0.; type: functional, cell-based; conditions: Mus musculus; method in brief: as §2
MOLT-4 = experiment: Inhibitory effect of compound on the proliferation of human T-lymphocyte cells Molt4/C8; type: functional, cell-based
Method in brief: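 Human Molt4/C8 T-lymphoblast cells were incubated with the compound for 3 days at 37 °C. IC50 was the concentration cutting the total viable cell number by 50%.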

CCRF-CEM [3] = experiment: Concentration required to protect CEM/0 cells against the cytopathicity of HIV-2 by 50%.; type: functional, cell-based; conditions: Homo sapiens; method in brief: as §1

EC50 (CEM-TK(-))	EC50 (CCRF-CEM [1])	IC50 (L1210/TK-)	IC50 (L1210)	IC50 (MOLT-4)	EC50 (CCRF-CEM [3])	SMILES	CC50 (CCRF-CEM [2])	IC50 (FM3A)
> 10 µM	0.065 µM	33.6 µM	0.98 µM	21.4 µM	0.08 µM	CCCCCCCCCCCCCCCCOCC(COP(=O)(O)OCC1OC(n2cc(C)c(=O)[nH]c2=O)CC1N=[N+]=[N-])OC (stereo not drawn)	34.3 µM	68.4 µM
> 50 µM	0.58 µM	165 µM	12.5 µM	144 µM	1 µM	CCCCCCCCCCCCCCCCOP(=O)(O)OCC1OC(n2cc(C)c(=O)[nH]c2=O)CC1N=[N+]=[N-] (stereo not drawn)	161 µM	133 µM

SMILES	EC50 (CEM-TK(-))	EC50 (CCRF-CEM [1])	IC50 (L1210/TK-)	IC50 (L1210)	IC50 (MOLT-4)	EC50 (CCRF-CEM [3])	CC50 (CCRF-CEM [2])	IC50 (FM3A)
Cc1cn([C@H]2C[C@H](N=[N+]=[N-])[C@@H](CO)O2)c(=O)[nH]c1=O [ZIDOVUDINE]	> 100 µM	0.0064 µM	> 500 µM	6.18 µM	62.8 µM	–	> 500 µM	203 µM
